OX1R antag-1 – blocks the human orexin 1 receptor; O43613; OX1R-expressing cells, FRET antagonist read-out; 1.8% of 330,000 active; inhibition, % at 6.6 µM; in the data active means inhibition mostly above about 38%, no sharp cut-off; inactive means mostly below about 40%;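 further: 0% = agonist challenge alone and 100% = reference antagonist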
TAAR1 agonist – agonists of human TAAR1; Q96RJ0; CHO RD-HGA16 TAAR1, Fluo-8 calcium fluorescence; vehicle wells 0%, saturating PEA agonist 100%; activation, % at 3 µM; 0.99% of 360,000 active; AID 624467;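 active means activation above the mean activation of all test compounds in the run plus 3 SD, cut at about 38% in these data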
Target sequence (Q96RJ0 whole entry, looked up): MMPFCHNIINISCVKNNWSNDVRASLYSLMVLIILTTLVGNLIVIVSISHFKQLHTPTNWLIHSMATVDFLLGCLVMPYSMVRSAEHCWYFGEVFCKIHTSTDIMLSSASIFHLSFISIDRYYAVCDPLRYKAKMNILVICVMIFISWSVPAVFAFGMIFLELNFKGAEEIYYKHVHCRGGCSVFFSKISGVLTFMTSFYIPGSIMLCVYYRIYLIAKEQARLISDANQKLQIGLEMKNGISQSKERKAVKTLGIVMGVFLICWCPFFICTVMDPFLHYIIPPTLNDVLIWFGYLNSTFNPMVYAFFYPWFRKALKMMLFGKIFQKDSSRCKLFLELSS
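test system = CHO RD-HGA16 cells carrying human TAAR1 plus Gα16 | schedule = 17-24 h seeding, 75 min 37 °C dye, 30 min RT | compound dosing = 3 µM single concentration | control set = DMSO and PEA EC100 | replicates = n 1 | signal = Fluo-8 fluorescence, 5 s baseline then 140 s kinetic read | measure = percent activation vs PEA EC100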
OX1R antag-2 – human HCRTR1 antagonism; CHO/OX1R cells, Fluo-8 calcium fluorescence, orexin A; inhibition, % at 5 µM; 0.43% of 330,000 active;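 active means inhibition above its plate's threshold, mean inhibition of all tested compounds on the plate plus 3 SD, cut at about 37% in these data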;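 further: 0% = orexin A challenge wells and 100% = SB-334867-A antagonist wells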
TAAR1 antagonist – human TAAR1 antagonism; Q96RJ0; CHO RD-HGA16 TAAR1, Fluo-8 calcium fluorescence, antagonist; inhibition, % at 3 µM; 1.5% of 360,000 active;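 active means inhibition above a per-plate cutoff, the mean inhibition of test compounds on that plate plus 3 SD, cut at about 49% in these data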;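 further: 0% = DMSO plus EC80 beta-PEA response and 100% = DMSO alone without agonist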
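Test system: CHO RD-HGA16 cells bearing hTAAR1 | Reagent: β-PEA, EC80 | Compound dosing: 3 µM, single point | Schedule: Dye loading 75 min at 37 °C, then 30 min room temperature | Signal: Calcium fluorescence with Fluo-8 | Evaluation: Percent inhibition of PEA-evoked calcium signal, max/basal emission ratio | Control set: DMSO-only wells and EC80 β-PEA-stimulated wells | Repeats: Singlicate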
CHO parental Ca – counter-screen for OX1R antagonists: effect in parental CHO cells; inhibition, % at 5.6 µM; AID 463079; parental CHO-K1, ATP-induced calcium, Fluo-8 fluorescence; 0.63% of 330,000 active;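 active means inhibition above that plate's mean sample inhibition plus 3 SD, cut at about 26% in these data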;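 further: 0% = ATP-challenged DMSO wells and 100% = DMSO wells without ATP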
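Material – parental CHO cells · Reagent – ATP stimulus · Compound – single nominal dose of 5.6 µM per compound · Detection – Fluo-8 fluorescence · Read-out basis – percent inhibition of calcium signal · Controls – ATP-challenged DMSO wells low, unchallenged DMSO wells high · Repeats – no replicates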
GPR7 antagonist – antagonists of human GPR7 (neuropeptides B/W receptor 1). inhibition, % at 4.4 µM. AID 1861. P48145. 1.1% of 290,000 active. GPR7-expressing cells, fluorescence antagonist assay; in the data active means inhibition above about 16%, passing the limit was not always enough;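 further: cells stimulated with the agonist NPW; 0% = agonist with vehicle and 100% = vehicle without agonist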
Target sequence (P48145 whole entry, looked up): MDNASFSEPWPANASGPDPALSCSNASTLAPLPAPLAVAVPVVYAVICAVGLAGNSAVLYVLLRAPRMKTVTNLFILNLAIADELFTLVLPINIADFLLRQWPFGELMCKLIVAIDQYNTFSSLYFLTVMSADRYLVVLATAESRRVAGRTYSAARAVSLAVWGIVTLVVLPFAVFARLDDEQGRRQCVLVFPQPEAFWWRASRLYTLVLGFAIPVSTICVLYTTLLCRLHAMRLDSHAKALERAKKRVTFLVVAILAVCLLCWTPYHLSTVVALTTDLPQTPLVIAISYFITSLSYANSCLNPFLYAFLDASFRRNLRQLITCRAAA
TAAR1 ag confirm – confirmation of human TAAR1 agonists. shares compounds with TAAR1 agonist. CHO RD-HGA16 TAAR1, Fluo-8 calcium fluorescence; scaled: DMSO 0%, maximal phenethylamine 100%. activation, % at 3 µM. 82% of 2,400 active. AID 651783;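 active means activation above a cutoff set at the run's mean compound activation plus 3 SD, cut at about 39% in these data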
Ga16 ag counter – counter-screen for TAAR1 agonists: nonselective agonists in parental cells; activation, % at 3 µM; 50% of 2,400 active; shares compounds with TAAR1 agonist; CHO-Ga16 parental, Fluo-8 calcium fluorescence; normalized to maximal ATP response, DMSO zero;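 active means activation above the run cutoff, the mean activation over all tested wells plus 3 SD, cut at about 12% in these data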;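 further: 0% = DMSO wells and 100% = maximal ATP response on the peak over basal ratio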
TAAR1 desens – human TAAR1 agonist that also desensitizes the receptor; 46% of 2,400 active; CHO RD-HGA16 hTAAR1, Fluo-8 calcium, beta-PEA response inhibition; AID 651951; shares compounds with TAAR1 agonist; inhibition, % at 3 µM;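 active means inhibition above the run cutoff, the mean inhibition of all test compounds plus 3 SD, cut at about 49% in these data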;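 further: beta-PEA stimulus applied at its EC80; loss of beta-PEA calcium signal after compound pretreatment read as receptor desensitization; 0% = DMSO with beta-PEA at EC80 and 100% = DMSO alone without agonist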
Ga16 nonsel ant – nonselective Ga16 antagonism, counter-screen; AID 651952; CHO-Ga16 ATP-induced calcium, Fluo-8 fluorescence; shares compounds with TAAR1 agonist; inhibition, % at 3 µM; 39% of 2,400 active;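 active means inhibition above the plate's mean compound inhibition plus 3 SD, computed per plate, cut at about 22% in these data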;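 further: 0% = EC80 ATP with DMSO and 100% = DMSO wells without ATP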
The depositor's hits bear a star. Only some compounds are listed: those with a hit (about 4.5% of all), similar ones and a draw of the others.

COc1cc(OC)cc(-c2c(-c3ccc(C(C)=O)cc3)c3cc(-c4cccc5[nH]ccc45)ccc3n2C)c1 was read as OX1R antag-1 13, TAAR1 agonist 3, OX1R antag-2 4, TAAR1 antagonist 1 and CHO parental Ca -3.
`NC(=O)Cc1nc(-c2ccc(F)cc2)cs1` gave OX1R antag-1 0, TAAR1 agonist 9, OX1R antag-2 -4, TAAR1 antagonist 8, CHO parental Ca 0 and GPR7 antagonist -8.
Screening Cc1cc(/C=C2/NC(=O)NC2=O)c(C)n1-c1sc2c(c1C#N)CCCC2 returned OX1R antag-1 37, TAAR1 agonist 63*, OX1R antag-2 -36, TAAR1 antagonist -14, CHO parental Ca -24, GPR7 antagonist -7, TAAR1 ag confirm 46*, Ga16 ag counter 19*, TAAR1 desens -5 and Ga16 nonsel ant -2.
Screening COc1ccc(/C=N/NC(=O)c2nnn(-c3nonc3N)c2-c2cccc(OC)c2)cc1 returned OX1R antag-1 29, TAAR1 agonist 149*, OX1R antag-2 -8, TAAR1 antagonist 75*, CHO parental Ca -17, GPR7 antagonist -13, TAAR1 ag confirm 121*, Ga16 ag counter 86*, TAAR1 desens 72* and Ga16 nonsel ant 32*.
OC(c1ccccc1)(c1ccccc1)C1CCN(CCCOc2ccc(C(F)(F)F)cc2)CC1 was read as TAAR1 agonist 43*, TAAR1 antagonist 38, TAAR1 ag confirm 9, Ga16 ag counter 19*, TAAR1 desens 17 and Ga16 nonsel ant 38*.
For COc1ccccc1CCn1cnc(-c2ccc(Br)cc2)c1CC(C)C the results were TAAR1 agonist 65*, TAAR1 antagonist 71*, TAAR1 ag confirm 82*, Ga16 ag counter 2, TAAR1 desens 56* and Ga16 nonsel ant 10.
Screening S=C1SCN(CCc2ccccc2)CN1CCc1ccccc1 returned TAAR1 agonist 82*, TAAR1 antagonist 86*, TAAR1 ag confirm 90*, Ga16 ag counter 5, TAAR1 desens 92* and Ga16 nonsel ant 15.
O=C(Nc1ccccc1)c1nc[nH]c1C(=O)N1CCc2ccccc2C1 was read as OX1R antag-1 12, TAAR1 agonist 4, OX1R antag-2 -21, TAAR1 antagonist 8 and CHO parental Ca -27.
`COc1cc(CN2CCc3ccccc3C2)ccc1O` gave OX1R antag-1 10, OX1R antag-2 -6, CHO parental Ca 14, GPR7 antagonist -1, Ga16 ag counter 0 and Ga16 nonsel ant 4.
CC(=O)c1cccc(OCC(O)CNCC2COc3ccccc3O2)c1 (stereo not drawn) was read as OX1R antag-1 11, TAAR1 agonist 46*, OX1R antag-2 -28, TAAR1 antagonist 10, CHO parental Ca -13, GPR7 antagonist 29, TAAR1 ag confirm 70*, Ga16 ag counter 6, TAAR1 desens 42 and Ga16 nonsel ant 17.
COc1ccc(S(N)(=O)=O)cc1C(=O)OCC(=O)N1CC(=O)Nc2ccccc21 was read as TAAR1 agonist 1 and TAAR1 antagonist -7.
For Cc1cc(C(=O)CN2C(=O)NC(C)(c3cc(F)ccc3F)C2=O)c(C)n1C1CC1 (stereo not drawn) the results were OX1R antag-1 4, TAAR1 agonist 21, OX1R antag-2 -12, TAAR1 antagonist 1 and CHO parental Ca -16.
COc1cc(CN2CCNC(=O)C2CC(=O)N2CCc3ccccc3C2)cc(OC)c1 (stereo not drawn) was read as OX1R antag-1 13, TAAR1 agonist 66*, OX1R antag-2 -11, TAAR1 antagonist -4, CHO parental Ca -20, GPR7 antagonist 8, TAAR1 ag confirm 68*, Ga16 ag counter 1, TAAR1 desens 15 and Ga16 nonsel ant 1.
For COc1ccc(C(=O)CCN2CCCC(C)C2)cc1 (stereo not drawn) the results were OX1R antag-1 0, TAAR1 agonist 79*, OX1R antag-2 -11, TAAR1 antagonist 16, CHO parental Ca -4, GPR7 antagonist 6, TAAR1 ag confirm 76*, Ga16 ag counter 1, TAAR1 desens 18 and Ga16 nonsel ant 2.
For Cc1ccc(NC(=O)CN2C(=O)S/C(=C/c3ccc(O)c([N+](=O)[O-])c3)C2=O)cc1C the results were TAAR1 agonist 91*, TAAR1 antagonist 80*, GPR7 antagonist 6, TAAR1 ag confirm 19, Ga16 ag counter 7, TAAR1 desens 0 and Ga16 nonsel ant 8.
COc1ccc2nc(/N=C\N(C)C)sc2c1 was read as OX1R antag-1 24, TAAR1 agonist 6, OX1R antag-2 -11, TAAR1 antagonist 7, CHO parental Ca -5 and GPR7 antagonist -7.
For Cc1ccc(Cl)c(NC(=O)COC(=O)CNS(=O)(=O)/C=C/c2ccccc2)c1Cl the results were OX1R antag-1 23, TAAR1 agonist 73*, OX1R antag-2 -14, TAAR1 antagonist 18, CHO parental Ca 3, GPR7 antagonist -7, TAAR1 ag confirm 1, Ga16 ag counter 4, TAAR1 desens 23 and Ga16 nonsel ant 13.
O=C(CCSc1nnc(-c2ccncc2)o1)Nc1ccc(Cl)cc1 was read as OX1R antag-1 1, TAAR1 agonist 40*, OX1R antag-2 -8, TAAR1 antagonist -15, CHO parental Ca -2, GPR7 antagonist -3, TAAR1 ag confirm 40*, Ga16 ag counter 4, TAAR1 desens 8 and Ga16 nonsel ant 15.
COc1cc2[nH]c(C(=O)N3CCc4ccccc4C3)cc2c(OC)c1OC was read as OX1R antag-1 -1, TAAR1 agonist 44*, OX1R antag-2 -18, TAAR1 antagonist -12, CHO parental Ca -25, GPR7 antagonist -9, TAAR1 ag confirm 72*, Ga16 ag counter 5, TAAR1 desens 17 and Ga16 nonsel ant 8.
CCc1ccc(Nc2cc(=O)n(C3CCCCC3)c(=O)[nH]2)cc1 was read as OX1R antag-1 -2, TAAR1 agonist 79*, OX1R antag-2 8, TAAR1 antagonist 44, CHO parental Ca -8, GPR7 antagonist -2, TAAR1 ag confirm 108*, Ga16 ag counter 50*, TAAR1 desens 81* and Ga16 nonsel ant 32*.

Compound activity from PubChem BioAssay.
